Screens: PubChem BioAssay, SRMLSC
A selection: hits, their analogues and other compounds. The true share with any hit is near 2.6%.
RAM network inh – inhibitors of the yeast RAM network, primary screen, dse1pr::URA3 reporter, 5-FOA selection | S. cerevisiae dse1pr::URA3 reporter, 5-FOA growth OD615, 2 d; analog-sensitive cbk1-as2 kinase mutant strain | inhibition, % at 50 µM | 1.8% of 190,000 active;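 active = inhibition above a set limit, 3 SD over mean compound inhibition, cut at about 8.4% in these data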;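 also: inhibition rescues growth on 5-FOA so higher OD means more RAM inhibition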
Yeast life ext – compounds extending yeast replicative lifespan, primary screen, S. cerevisiae, OD615; 0.68% of 130,000 active; inhibition of the nicotinamide effect, % at 10 µM; S. cerevisiae growth with nicotinamide; deaD strain in restrictive glucose medium;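 active = inhibition above a set limit, placed 3 SD over the median of all compounds, cut at about 26% in these data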
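System: Modified budding yeast, DeaD strain | Buffer or medium: Restrictive glucose medium | Also added: 1.5 mM nicotinamide | Doses: 10 µM single point, 0.25% DMSO | Schedule: 48 h compound exposure at 30 °C, humidified | Detection: Absorbance at 615 nm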
Yeast growth inh – growth inhibitors of yeast BB579 in restrictive medium, primary screen, yeast lifespan-shortening project, S. cerevisiae. 0.51% of 140,000 active. OD615, 48 h. inhibition, % at 10 µM. AID 804, 2007;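 active = inhibition above a set limit, 3 SD over the mean compound inhibition, cut at about 44% in these data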
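Test system: S. cerevisiae DeaD strain BB579 yeast; Medium: restrictive CSMM-D medium; Compound: one dose, 10 µM compound with 0.25% DMSO; Incubation: 4 h cell preincubation, 48 h compound exposure, 30 °C humidified; Signal: OD at 615 nm; Benchmarks: amphotericin B at 10 µg/mL as positive control.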
RAM 5-FOA – 5-FOA growth of efflux-deficient control yeast, dose response, counter-screen for RAM network inhibitor project, S. cerevisiae, OD615; shares compounds with RAM network inh; S. cerevisiae efflux-deficient reporter strain, 5-FOA growth OD615, 2 days; max inhibition, %; 1,200 tested, under 10 active; AID 1305, 2008; call rule not given here
Each line names hits and unclear results; the compound was inactive in the other large screens (follow-up assays come after a bar, where shown).

Cc1cc(NC(=O)CSc2nc3cc(Cl)ccc3s2)no1	none
Clc1ccc(-c2csc(Nc3ccccc3)[n+]2Cc2ccco2)c(Cl)c1	RAM network inh 14 (no result: Yeast life ext, Yeast growth inh) | RAM 5-FOA inactive
C=CCn1c(SCC(=O)/C(C#N)=C(\C)N)nc2sc(CC)cc2c1=O	RAM network inh 13 | RAM 5-FOA inactive
O=C(CCCSc1nc2ccccc2[nH]1)Nc1nnc(C2CC2)s1	none (no result: Yeast life ext, Yeast growth inh)
O=C(/C=C/c1ccc2c(c1)OCO2)NCCSCc1ccc(Cl)cc1Cl	RAM network inh 12 | RAM 5-FOA inactive
CCOC(=O)c1cc(CC)sc1NC(=O)c1ccc(N2C(=O)CCC2=O)cc1	none
COc1ccc(CCNC(=O)c2ccc(-c3ccc([N+](=O)[O-])cc3)o2)cc1OC	RAM network inh 11 | RAM 5-FOA inactive
Cc1ccc(/C=C2\SC(=S)N(C(Cc3ccccc3)C(=O)O)C2=O)cc1 (stereo not drawn)	RAM network inh 17 | RAM 5-FOA inactive
CCCCn1nnc(NC(=S)NC(=O)c2ccc(-c3cccc(Cl)c3Cl)o2)n1	RAM network inh 13 | RAM 5-FOA inactive
O=C(c1ccco1)N1CCN(c2ncnc3c2nnn3Cc2ccccc2Cl)CC1	none (no result: Yeast life ext)
CON/C=C(\C=Nc1ccc(Cl)cc1Cl)c1ncc(C(F)(F)F)cc1Cl	RAM network inh 13 | RAM 5-FOA inactive
COc1ccc(Cc2c(N)nc(C)nc2N)cc1	none (no result: Yeast life ext, Yeast growth inh)
O=C(NC1CC1)C1CCN(C2CCN(C(=O)/C=C/c3cccc(F)c3F)CC2)CC1	none (no result: Yeast life ext, Yeast growth inh)
NC(=O)Cn1c(=O)n(C2CCCCC2)c(=O)c2c3c(sc21)CCCCC3	none
CCOC(=O)c1ccc(NC(=O)Nc2ccc3c4c(cccc24)C(=O)N3CC)cc1	RAM network inh 18 | RAM 5-FOA inactive
Cc1nc([N+](=O)[O-])c(SCC(O)CCl)n1Cc1ccc(Cl)cc1 (stereo not drawn)	none (no result: Yeast life ext, Yeast growth inh)
COc1cc(NS(=O)(=O)c2ccc(NC(=S)NC(=O)/C=C/c3ccco3)cc2)ncn1	RAM network inh 13 (no result: Yeast life ext, Yeast growth inh) | RAM 5-FOA inactive
O=C(CNc1ccc2ccccc2c1)N/N=C/c1ccc(C(=O)O)cc1	none (no result: Yeast life ext, Yeast growth inh)
CCOC(=O)CSc1nnc(-c2cc(OC)c(OC)c(OC)c2)o1	none (no result: Yeast life ext, Yeast growth inh)
N#Cc1ccccc1S(=O)(=O)N1CCN(c2cnccn2)CC1	none (no result: Yeast life ext, Yeast growth inh)
CCN(CC)S(=O)(=O)c1ccc(OC)c(NC(=O)CSc2cc(C)ccc2C)c1	RAM network inh 15 | RAM 5-FOA inactive
N#Cc1c(N)nc(SCc2ccccn2)c(C#N)c1-c1cccs1	RAM network inh 12 | RAM 5-FOA inactive
Cc1cc(S(=O)(=O)N(Cc2ccccn2)Cc2ccco2)ccc1-n1cnnn1	none
COc1ccccc1Nc1nc(-c2sc(NC(=O)c3ccccc3)nc2C)cs1	none
COc1cccc(NC(=O)C2CC(=O)N(C)C(=Nc3cccc(F)c3)S2)c1 (stereo not drawn)	RAM network inh 19 | RAM 5-FOA inactive
O=C(c1ccccc1)c1cc([N+](=O)[O-])ccc1N1CCOCC1	none
COCCNC(=O)c1ccccc1NC(=O)CCSc1ccccc1	none (no result: Yeast life ext, Yeast growth inh)
O=C(COC(=O)c1ccc([N+](=O)[O-])s1)Nc1ncc(C(F)(F)F)cc1Cl	none
COC(=O)c1cc(OC)c(OC)cc1NC(=O)C(C)Sc1ccc(C)cc1 (stereo not drawn)	none
COC(=O)c1c(NC(=O)CN2C(=O)NC3(CCc4ccccc4C3)C2=O)sc2c1CCCCC2 (stereo not drawn)	none
COc1ccc(N(C)S(=O)(=O)c2cccc(C(=O)NC3CCCC3)c2)cc1	none (no result: Yeast life ext, Yeast growth inh)
CCN(Cc1ccccc1)S(=O)(=O)c1ccc(S(=O)(=O)N(Cc2ccccn2)Cc2ccco2)cc1	RAM network inh 13 | RAM 5-FOA inactive
CCC(=O)Nc1ccccc1C(=O)OCc1ccc(C(=O)c2ccccc2)cc1	RAM network inh 12 | RAM 5-FOA inactive
COc1ccc(S(=O)(=O)NCC2CCCN(C(=O)CC3CCCC3)C2)cc1 (stereo not drawn)	none (no result: Yeast life ext, Yeast growth inh)
Cc1ccc(C)c(C(=O)CCC(=O)NCc2ccc(Cl)cc2)c1	none (no result: Yeast life ext, Yeast growth inh)
COc1ccc(/C=C/C(=O)Nc2cc(C)nn2-c2nc3ccccc3[nH]2)cc1	none
CS(=O)(=O)c1ccc(C(=O)OCC(=O)NC(=O)C2CCCCC2)cc1[N+](=O)[O-]	none (no result: Yeast life ext, Yeast growth inh)
CC(C)(C)c1ccc(OCc2nc(-c3ccccn3)no2)c(Br)c1	none
O=C(CSc1ccc(Cl)cc1)N1CCN(c2ccc(Cl)cc2[N+](=O)[O-])CC1	RAM network inh 13 | RAM 5-FOA inactive
O=C(CSc1nnc(-c2ccccc2)n1Cc1ccco1)NCc1ccc2c(c1)OCO2	none
CSc1nnc(-c2cccn(Cc3ccccc3)c2=O)o1	none (no result: Yeast life ext, Yeast growth inh)
COc1ccc(/C=C/C(=O)c2ccc(Cl)cc2)c(OC)c1	RAM network inh 12 | RAM 5-FOA inactive
N#Cc1cc(C#N)c(N2CCN(c3ccccn3)CC2)nc1N	none
CCOc1ccc(N(C)S(=O)(=O)c2ccc3[nH]cc(C(=O)NCCOC)c(=O)c3c2)cc1	RAM network inh 14 (no result: Yeast life ext, Yeast growth inh) | RAM 5-FOA inactive
Cc1ccc(SC(c2ccccc2)C(Cn2cncn2)C(=O)c2ccccc2)cc1 (stereo not drawn)	none
Cc1cc(O)c(NC(=S)NC(=O)c2ccc(-c3ccc(Cl)cc3)o2)cc1C	none
Nn1cnnc1N/N=C/c1cc(Br)cc(Br)c1O	RAM network inh 9.6
CC(NC(=O)CSc1nnc(-c2cccnc2)n1N)c1ccccc1 (stereo not drawn)	none (no result: Yeast life ext, Yeast growth inh)
Cc1cc(C)n(-c2ccc(C(=O)Oc3ccc4c(c3)OCO4)cc2)n1	RAM network inh 13 | RAM 5-FOA inactive
COc1ccc(OC)c(NC(=O)C2CCN(Cc3cnn(-c4ccccc4)c3-n3cccc3)CC2)c1	none
Cc1cccc(C(=O)NNC(=O)c2ccccc2C)c1	none (no result: Yeast life ext, Yeast growth inh)
Cn1nnnc1SCc1nnc(-c2ccccc2Br)o1	none
COCCN1C(=O)N[C@@H](c2ccccc2)C(C(C)=O)=C1C	none
Cn1cc(/C=N/n2cnc3sc4c(c3c2=O)CCCC4)c2ccccc21	none
Cc1c(-c2ccnc3cc(C(=O)O)nn23)cnn1C	none (no result: Yeast life ext, Yeast growth inh)
Cc1ccccc1OCCNC(=O)c1ccccc1Sc1ccccc1C#N	RAM network inh 14 | RAM 5-FOA inactive
CC1=C(C(=O)Nc2ccccc2)C(c2cccnc2)n2ncnc2N1 (stereo not drawn)	none (no result: Yeast life ext, Yeast growth inh)
c1cc2c(cc1-c1csc(NNC3=NCCCCC3)n1)OCCO2	none (no result: Yeast life ext, Yeast growth inh)
Cc1ccc(N2C(=O)C3N=NN(CC(=O)N4N=C(c5ccccc5)CC4c4ccccc4)C3C2=O)cc1 (stereo not drawn)	none (no result: Yeast life ext, Yeast growth inh)
CCOC(=O)c1[nH]c2ccccc2c1NC(=O)Nc1ccc(OC)cc1	none
CCCNC(=O)c1c[nH]c2ccc(S(=O)(=O)N(C)c3ccc(OCC)cc3)cc2c1=O	none
CCc1cccc2sc(NC(=O)c3ccc(N4C(=O)CCC4=O)cc3)nc12	none
Cc1ccc(-c2nc(NCc3ccco3)n(C(=O)c3ccco3)n2)cc1	none (no result: Yeast life ext, Yeast growth inh)
O=C(c1ccco1)N(CCC(c1ccccc1)c1ccco1)Cc1ccc(F)cc1 (stereo not drawn)	none
FC(F)(F)c1cccc(NC(=S)NCc2ccccc2)c1	none
CON/C=C(\C=Nc1ccccc1)c1ncc(C(F)(F)F)cc1Cl	none
